Here are results for 13 compounds from ChEMBL document CHEMBL1156637, “Bioactive 5alpha-pregnane-type steroidal alkaloids from Sarcococca hookeriana” (J Nat Prod, 2008).

Assay [1] has as its system Bacillus subtilis. The assay is described as follows: Antibacterial activity against Bacillus subtilis by agar well diffusion method. Format: functional. (A growth-free zone around the sample is the usual read-out of agar diffusion tests.)
The target of another assay is Cholinesterase (Homo sapiens, UniProt P06276). The assay is described as follows: Inhibition of butyrylcholinesterase. In outline:
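In vitro enzyme inhibition assay, reported as IC50 with the standard error of the mean from five assays.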

In assay [2] the test system is Micrococcus luteus. In words: Antibacterial activity against Micrococcus luteus by agar well diffusion method. Format: functional.
The test system of assay [3] is Pseudomonas. The assay is described as follows: Antibacterial activity against Pseudomonas pallida assessed as zone of inhibition at 1.0 mg/mL by agar well diffusion method. In kind it is functional. As to conditions: for zone of inhibition at 1000 µg/mL: read-out: IZ. Summed up: (§1)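 Agar well diffusion with pure compounds loaded into wells at 1.0 mg/mL. Zone of inhibition read in mm. Ampicillin is the reference for Gram-positive strains and gentamicin for Gram-negative strains.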

Assay [4] relates to Bacillus subtilis. The assay is described as follows: Antibacterial activity against Bacillus subtilis assessed as zone of inhibition at 1.0 mg/mL by agar well diffusion method. In kind it is functional. The settings on record: read-out: IZ. In outline:
as §1

The subject of assay [5] is Micrococcus luteus. In words: Antibacterial activity against Micrococcus luteus assessed as zone of inhibition at 1.0 mg/mL by agar well diffusion method. Format: functional. The settings on record: for zone of inhibition at 1000 µg/mL: read-out: IZ. Summed up:
as §1

The test system of assay [6] is Pseudomonas. In words: Antibacterial activity against Pseudomonas pallida by agar well diffusion method. In kind it is functional.
Assay [7] relates to Enterococcus faecalis. In words: Antibacterial activity against Streptococcus faecalis assessed as zone of inhibition at 1.0 mg/mL by agar well diffusion method. In kind it is functional. As to conditions: for zone of inhibition at 1000 µg/mL: read-out: IZ. Summed up: as §1
For the next assay, the target named is Acetylcholinesterase (Homo sapiens, UniProt P22303). In words: Inhibition of acetylcholinesterase.
Acetylcholinesterase, sequence (P22303 whole entry): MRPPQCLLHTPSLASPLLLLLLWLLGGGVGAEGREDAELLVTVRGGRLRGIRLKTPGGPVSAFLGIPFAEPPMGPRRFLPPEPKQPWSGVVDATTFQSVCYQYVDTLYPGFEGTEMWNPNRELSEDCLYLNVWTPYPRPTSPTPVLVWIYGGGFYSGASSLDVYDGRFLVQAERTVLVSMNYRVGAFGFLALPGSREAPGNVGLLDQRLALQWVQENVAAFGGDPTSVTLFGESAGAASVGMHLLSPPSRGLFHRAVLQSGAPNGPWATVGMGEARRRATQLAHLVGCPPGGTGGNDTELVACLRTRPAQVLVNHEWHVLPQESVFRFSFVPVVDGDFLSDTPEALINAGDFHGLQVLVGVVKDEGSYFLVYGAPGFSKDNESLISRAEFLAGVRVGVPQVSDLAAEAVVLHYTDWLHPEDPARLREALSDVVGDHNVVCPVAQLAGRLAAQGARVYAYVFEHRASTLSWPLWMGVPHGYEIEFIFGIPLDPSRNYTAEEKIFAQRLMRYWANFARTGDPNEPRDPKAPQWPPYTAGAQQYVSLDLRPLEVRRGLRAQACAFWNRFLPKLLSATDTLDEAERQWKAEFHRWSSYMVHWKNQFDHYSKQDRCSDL
The test system of a further assay is Leishmania major. In words: Antileishmanial activity against Leishmania major. Format: functional, organism-based.
The subject of assay [8] is Enterococcus faecalis. The assay is described as follows: Antibacterial activity against Streptococcus faecalis assessed as zone of inhibition at 0.25 mg/mL by agar well diffusion method. In kind it is functional. The settings on record: read-out: IZ. In outline:
(§2)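 Reference antibiotic (ampicillin for these Gram-positive strains) tested by agar well diffusion at 0.25 mg/mL. Inhibition zone diameter recorded in mm.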

In assay [9] the test system is Micrococcus luteus. In words: Antibacterial activity against Micrococcus luteus assessed as zone of inhibition at 0.25 mg/mL by agar well diffusion method. In kind it is functional. The settings on record: read-out: IZ. Summed up: as §2
Assay [10] relates to Bacillus subtilis. In words: Antibacterial activity against Bacillus subtilis assessed as zone of inhibition at 0.25 mg/mL by agar well diffusion method. Format: functional. As to conditions: read-out: IZ. In outline: as §2

In brackets after ≈: the same amount, converted by molar mass. Activity calls are given as the source filed them. The calls are words filed in the database; no cut-off is given here.

For orientation: MIC means the lowest concentration that inhibits growth of the organism. High values mean a need for much substance, low ones inhibition by little substance. What is called IC50 is the concentration that inhibits the measured activity by half. Higher therefore signals a need for much substance.

Cholinesterase, sequence (P06276 whole entry): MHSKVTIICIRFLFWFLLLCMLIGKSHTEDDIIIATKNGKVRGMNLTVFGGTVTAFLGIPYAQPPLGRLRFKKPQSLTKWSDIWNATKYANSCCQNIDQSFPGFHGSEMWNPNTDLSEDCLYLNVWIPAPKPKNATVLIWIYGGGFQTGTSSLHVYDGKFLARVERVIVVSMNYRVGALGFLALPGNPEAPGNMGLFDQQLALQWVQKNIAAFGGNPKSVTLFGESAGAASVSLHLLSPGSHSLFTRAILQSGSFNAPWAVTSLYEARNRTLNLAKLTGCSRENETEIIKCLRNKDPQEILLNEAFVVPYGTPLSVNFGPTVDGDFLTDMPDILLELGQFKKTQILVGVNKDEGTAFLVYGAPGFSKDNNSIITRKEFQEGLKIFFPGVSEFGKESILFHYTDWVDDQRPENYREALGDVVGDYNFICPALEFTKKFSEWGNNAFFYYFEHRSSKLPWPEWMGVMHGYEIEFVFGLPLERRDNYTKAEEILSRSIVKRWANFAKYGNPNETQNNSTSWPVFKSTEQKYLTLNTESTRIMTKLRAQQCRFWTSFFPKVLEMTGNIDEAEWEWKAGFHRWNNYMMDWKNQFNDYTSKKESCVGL

In the case of `C[C@@H]([C@H]1CC[C@H]2[C@@H]3CC[C@H]4C[C@@H](N(C)C)CC[C@]4(C)[C@H]3CC[C@]12C)N(C)C`, the MIC came out at 83.5 µM (≈ 31.3 µg/mL) in the assay on Bacillus subtilis [1], 167 µM (≈ 62.6 µg/mL) with Micrococcus luteus [2] and 167 µM (≈ 62.6 µg/mL) in the assay on Pseudomonas [6]. In addition, the IC50 on Cholinesterase was found to be 1.6 µM; against Acetylcholinesterase it was 22.1 µM. Also, the zone of inhibition at 1000 µg/mL is 14.5 mm in the assay with Pseudomonas [3], 19 mm with Bacillus subtilis [4], 11 mm with Micrococcus luteus [5] and 8 mm with Enterococcus faecalis [7].

Consider `CN[C@@H](C)[C@H]1CC[C@H]2[C@@H]3CC=C4C(=O)[C@@H](NC(=O)C=C(C)C)CC[C@]4(C)[C@H]3CC[C@]12C`, for which the MIC in the assay with Bacillus subtilis [1] amounted to 568 µM (≈ 242 µg/mL). The IC50 against Cholinesterase is 0.6 µM; on Acetylcholinesterase it was 9.9 µM. Further, the outcome in the assay with Pseudomonas [3], in the assay with Micrococcus luteus [5] and in the assay on Enterococcus faecalis [7] was inactive. For the same compound, the zone of inhibition at 1000 µg/mL in the assay with Bacillus subtilis [4] amounted to 9 mm.

Compound `C/C=C(\C)C(=O)NC1=CC[C@@]2(C)C(=CC[C@H]3[C@@H]4CC[C@H]([C@H](C)NC)[C@@]4(C)CC[C@@H]32)C1=O` showed an IC50 in the assay on Leishmania major of 21.3 µM. Besides, the MIC in the assay on Bacillus subtilis [1] came to 35.6 µM (≈ 15.1 µg/mL); in the assay on Micrococcus luteus [2], 143 µM (≈ 60.6 µg/mL); against Pseudomonas [6] it was 35.6 µM (≈ 15.1 µg/mL). Also, the zone of inhibition at 1000 µg/mL came to 16.5 mm with Pseudomonas [3], 20 mm in the assay on Bacillus subtilis [4], 12.5 mm in the assay with Micrococcus luteus [5] and 10 mm in the assay with Enterococcus faecalis [7].

Take `C[C@@H]1[C@H](O)[C@@H](C)/C=C/C=C/C=C/C=C/C=C/C=C/C=C/[C@H](O[C@@H]2O[C@H](C)[C@@H](O)[C@H](N)[C@@H]2O)C[C@@H]2O[C@](O)(C[C@@H](O)C[C@@H](O)[C@H](O)CC[C@@H](O)C[C@@H](O)CC(=O)O[C@H]1C)C[C@H](O)[C@H]2C(=O)O` [AMPHOTERICIN B]: in the assay on Leishmania major, the IC50 is 0.5 µM.

As for `CC1(C)S[C@@H]2[C@H](NC(=O)[C@H](N)c3ccccc3)C(=O)N2[C@H]1C(=O)O` [AMPICILLIN], the zone of inhibition at 250 µg/mL in the assay with Enterococcus faecalis [8] turned out to be 25 mm; with Micrococcus luteus [9] it was 26 mm; in the assay with Bacillus subtilis [10], 29 mm. For the same compound, the minimal inhibitory concentration (MIC) in the assay on Bacillus subtilis [1] is 89.7 µM (≈ 31.3 µg/mL); in the assay with Micrococcus luteus [2], 5.6 µM (≈ 1.96 µg/mL).

For `C[C@@H]([C@H]1CC[C@H]2[C@@H]3CC[C@H]4C[C@@H](N)CC[C@]4(C)[C@H]3CC[C@]12C)N(C)C` [CHONEMORPHINE], the values for the MIC against Bacillus subtilis [1], in the assay with Micrococcus luteus [2] and in the assay on Pseudomonas [6] were 90.3 µM (≈ 31.3 µg/mL), 90.3 µM (≈ 31.3 µg/mL) and 181 µM (≈ 62.6 µg/mL), respectively. The IC50 on Cholinesterase is 0.5 µM; on Acetylcholinesterase it was 28 µM. Besides, the zone of inhibition at 1000 µg/mL was 14 mm with Pseudomonas [3], 16.5 mm with Bacillus subtilis [4], 11.5 mm in the assay with Micrococcus luteus [5] and 10 mm with Enterococcus faecalis [7].

In turn, `C[C@@H]([C@H]1CC[C@H]2[C@@H]3CC[C@H]4C(=O)C(NC=O)=CC[C@]4(C)[C@H]3CC[C@]12C)N(C)C` [HOOKERIANAMIDE H] returned an IC50 in the assay on Leishmania major of 22.4 µM. In addition, the MIC against Bacillus subtilis [1] and in the assay with Micrococcus luteus [2] was 324 µM (≈ 125 µg/mL) in each case. Further, the outcome in the assay on Pseudomonas [3] and in the assay on Enterococcus faecalis [7] was inactive. Also, the zone of inhibition at 1000 µg/mL with Bacillus subtilis [4] was determined as 11.5 mm; in the assay on Micrococcus luteus [5], 11 mm.

In the assay with Leishmania major, `CN[C@@H](C)[C@H]1CC[C@H]2[C@@H]3CC[C@H]4C[C@@H](N(C)C(=O)c5ccccc5)CC[C@]4(C)[C@H]3CC[C@]12C` [HOOKERIANAMIDE I] had an IC50 of 8.8 µM. Moreover, the MIC against Bacillus subtilis [1] was 69.4 µM (≈ 31.3 µg/mL); against Micrococcus luteus [2], 34.7 µM (≈ 15.6 µg/mL); in the assay with Pseudomonas [6], 69.4 µM (≈ 31.3 µg/mL). Also, the zone of inhibition at 1000 µg/mL with Pseudomonas [3] worked out at 18.5 mm; with Bacillus subtilis [4], 17.5 mm; in the assay on Micrococcus luteus [5] it was 18 mm; in the assay on Enterococcus faecalis [7], 8 mm.

Turning to `CC(C)=CC(=O)N[C@H]1CC[C@@]2(C)[C@@H](CC[C@@H]3[C@@H]2CC[C@]2(C)C([C@H](C)N(C)C)=CC[C@@H]32)[C@H]1O` [HOOKERIANAMIDE J], the IC50 in the assay on Leishmania major came out at 11.3 µM; against Cholinesterase, 0.8 µM; against Acetylcholinesterase it was 48.5 µM. The MIC was 141 µM (≈ 62.6 µg/mL) against Bacillus subtilis [1] and 70.7 µM (≈ 31.3 µg/mL) against Pseudomonas [6]. Further, the zone of inhibition at 1000 µg/mL with Pseudomonas [3] is 12 mm; with Bacillus subtilis [4] it was 15 mm. In addition, the result in the assay with Micrococcus luteus [5] and in the assay on Enterococcus faecalis [7] was inactive.

`C[C@@H]([C@H]1CC=C2[C@@H]3CCC4=C[C@@H](N(C)C)CC[C@]4(C)[C@H]3CC[C@@]21C)N(C)C` [HOOKERIANAMIDE K]: the IC50 in the assay with Leishmania major came to 6.8 µM; on Cholinesterase, 4 µM; against Acetylcholinesterase, 24.2 µM. The results for the MIC with Bacillus subtilis [1], against Micrococcus luteus [2] and against Pseudomonas [6] were 338 µM (≈ 125 µg/mL), 651 µM (≈ 241 µg/mL) and 169 µM (≈ 62.6 µg/mL), respectively. Moreover, the zone of inhibition at 1000 µg/mL was 10.5 mm with Pseudomonas [3], 13 mm in the assay on Bacillus subtilis [4], 9.5 mm in the assay on Micrococcus luteus [5] and 10 mm in the assay with Enterococcus faecalis [7].

In turn, `N=C(N)c1ccc(OCCCCCOc2ccc(C(=N)N)cc2)cc1` [PENTAMIDINE] returned an IC50 in the assay with Leishmania major of 7.5 µM.

On to `C/C=C(\C)C(=O)N[C@H]1CC[C@]2(C)[C@H]3CC[C@]4(C)[C@@H]([C@H](C)NC)CC[C@H]4[C@@H]3CC[C@H]2[C@H]1OC(C)=O` [SARCOVAGINE C], for which the IC50 in the assay on Leishmania major was 1.5 µM; on Cholinesterase it was 0.4 µM; at Acetylcholinesterase it was 8.1 µM. Also, the MIC against Bacillus subtilis [1] came to 64.3 µM (≈ 30.4 µg/mL); with Micrococcus luteus [2], 64.3 µM (≈ 30.4 µg/mL); against Pseudomonas [6], 32.1 µM (≈ 15.2 µg/mL). In addition, the zone of inhibition at 1000 µg/mL is 17.5 mm in the assay with Pseudomonas [3], 20 mm in the assay with Bacillus subtilis [4], 13.5 mm with Micrococcus luteus [5] and 12 mm with Enterococcus faecalis [7].

Take `CN[C@@H](C)[C@H]1CC[C@H]2[C@@H]3CC[C@H]4[C@@H](OC(C)=O)[C@@H](NC(=O)C=C(C)C)CC[C@]4(C)[C@H]3CC[C@]12C` [VAGENINE A]: half-maximal inhibition in the assay with Leishmania major (IC50) was put at 3.3 µM. Moreover, the MIC against Bacillus subtilis [1] and against Pseudomonas [6] was 64.3 µM (≈ 30.4 µg/mL) in each case. For the same compound, the zone of inhibition at 1000 µg/mL with Pseudomonas [3] is 13.5 mm; in the assay with Bacillus subtilis [4], 17 mm; in the assay on Enterococcus faecalis [7] it was 10 mm. Moreover, the outcome in the assay on Micrococcus luteus [5] was inactive.
